Inhibition of growth data for 18 compounds are collected here from ChEMBL document CHEMBL3045462, “Synthesis and fungicidal activity of novel 4,4'-bis(2' '-aryl-5' '-methyl/unsubstituted-4' '-oxo-thiazolidin-3' '-yl) bibenzyl” (2003).

Assay type in all cases: functional
Settings in all cases: read-out: GI

For test [1], the system named is Penicillium citrinum. Briefly: Growth inhibition of Penicillium citrinum at 100 ppm after 96 hr by poisoned food technique. The gist of the method:
(§1)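 Poisoned food technique in vitro: test compound mixed into Czapek's agar at 1000, 100 or 10 ppm, then Fusarium oxysporum or Penicillium citrinum grown on the medium. Growth inhibition was scored following previously described methods.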

Test [2] relates to Penicillium citrinum. Briefly: Growth inhibition of Penicillium citrinum at 10 ppm after 96 hr by poisoned food technique. The method, boiled down:
as §1

The subject of test [3] is Fusarium oxysporum. Briefly: Growth inhibition of Fusarium oxysporum at 1000 ppm after 96 hr by poisoned food technique. The gist of the method:
as §1

The subject of test [4] is Penicillium citrinum. Briefly: Growth inhibition of Penicillium citrinum at 1000 ppm after 96 hr by poisoned food technique. The gist of the method: as §1
Test [5] relates to Fusarium oxysporum. In words: Growth inhibition of Fusarium oxysporum at 100 ppm after 96 hr by poisoned food technique. The method, boiled down:
as §1

Test [6] relates to Fusarium oxysporum. In words: Growth inhibition of Fusarium oxysporum at 10 ppm after 96 hr by poisoned food technique. The method, boiled down:
as §1

For `COc1ccc(/C=N/c2ccc(CCc3ccc(/N=C/c4ccc(OC)c(OC)c4)cc3)cc2)cc1OC`, the inhibition of growth at 100 ppm in the test on Penicillium citrinum [1] is 27%; with Fusarium oxysporum [5], 43%. The inhibition of growth at 10 ppm was 19% in the test with Penicillium citrinum [2] and 31% in the test on Fusarium oxysporum [6]. Moreover, the values for the inhibition of growth at 1000 ppm with Fusarium oxysporum [3] and in the test with Penicillium citrinum [4] were 55% and 42%, respectively.
For the compound `Clc1ccc(/C=N/c2ccc(CCc3ccc(/N=C/c4ccc(Cl)cc4)cc3)cc2)cc1`, the results for the inhibition of growth at 100 ppm with Penicillium citrinum [1] and with Fusarium oxysporum [5] were 30% and 47%, respectively. Besides, the inhibition of growth at 10 ppm came out at 15% in the test on Penicillium citrinum [2] and 20% in the test with Fusarium oxysporum [6]. Moreover, the inhibition of growth at 1000 ppm in the test on Fusarium oxysporum [3] was 83%; in the test with Penicillium citrinum [4], 88%.
On to `COc1ccc([C@@H]2S[C@@H](C)C(=O)N2c2ccc(CCc3ccc(N4C(=O)[C@H](C)S[C@H]4c4ccc(OC)c(OC)c4)cc3)cc2)cc1OC`, for which the inhibition of growth at 100 ppm in the test with Penicillium citrinum [1] stood at 55%; with Fusarium oxysporum [5], 58%. In addition, the values for the inhibition of growth at 10 ppm in the test on Penicillium citrinum [2] and with Fusarium oxysporum [6] were 46% and 51%, respectively. In addition, the results for the inhibition of growth at 1000 ppm with Fusarium oxysporum [3] and with Penicillium citrinum [4] were 71% and 63%, respectively.
Regarding `COc1cc(/C=N/c2ccc(CCc3ccc(/N=C/c4ccc(O)c(OC)c4)cc3)cc2)ccc1O`, the figures for the inhibition of growth at 100 ppm in the test on Penicillium citrinum [1] and in the test on Fusarium oxysporum [5] were 45% and 47%, respectively. In addition, the inhibition of growth at 10 ppm in the test on Penicillium citrinum [2] was 37%; in the test on Fusarium oxysporum [6], 48%. In addition, the inhibition of growth at 1000 ppm in the test with Fusarium oxysporum [3] is 51%; in the test on Penicillium citrinum [4], 57%.
Turning to `O=C1CS[C@@H](c2ccccc2)N1c1ccc(CCc2ccc(N3C(=O)CS[C@H]3c3ccccc3)cc2)cc1`, the inhibition of growth at 100 ppm in the test with Penicillium citrinum [1] came to 20%; in the test with Fusarium oxysporum [5], 30%. Also, the inhibition of growth at 10 ppm in the test with Penicillium citrinum [2] worked out at 10%; in the test with Fusarium oxysporum [6], 12%. The inhibition of growth at 1000 ppm with Fusarium oxysporum [3] turned out to be 55%; in the test on Penicillium citrinum [4] it was 51%.
Consider `Oc1ccccc1/C=N/c1ccc(CCc2ccc(/N=C/c3ccccc3O)cc2)cc1`, for which the inhibition of growth at 100 ppm was determined as 33% in the test with Penicillium citrinum [1] and 53% in the test on Fusarium oxysporum [5]. Besides, the figures for the inhibition of growth at 10 ppm with Penicillium citrinum [2] and in the test on Fusarium oxysporum [6] were 23% and 25%, respectively. The inhibition of growth at 1000 ppm in the test on Fusarium oxysporum [3] came to 62%; in the test with Penicillium citrinum [4], 50%.
Consider `COc1cc([C@@H]2S[C@@H](C)C(=O)N2c2ccc(CCc3ccc(N4C(=O)[C@H](C)S[C@H]4c4ccc(O)c(OC)c4)cc3)cc2)ccc1O`, for which the inhibition of growth at 100 ppm with Penicillium citrinum [1] turned out to be 58%; in the test with Fusarium oxysporum [5] it was 85%. The inhibition of growth at 10 ppm in the test with Penicillium citrinum [2] was 45%; with Fusarium oxysporum [6] it was 76%. The inhibition of growth at 1000 ppm came out at 91% in the test on Fusarium oxysporum [3] and 87% in the test on Penicillium citrinum [4].
For the compound `C[C@@H]1S[C@@H](c2ccccc2O)N(c2ccc(CCc3ccc(N4C(=O)[C@H](C)S[C@H]4c4ccccc4O)cc3)cc2)C1=O`, the inhibition of growth at 100 ppm was 65% with Penicillium citrinum [1] and 71% in the test with Fusarium oxysporum [5]. For the same compound, the inhibition of growth at 10 ppm in the test on Penicillium citrinum [2] amounted to 37%; in the test with Fusarium oxysporum [6], 30%. For the same compound, the inhibition of growth at 1000 ppm with Fusarium oxysporum [3] came to 88%; in the test on Penicillium citrinum [4], 78%.
For the compound `COc1ccc([C@@H]2SCC(=O)N2c2ccc(CCc3ccc(N4C(=O)CS[C@H]4c4ccc(OC)cc4)cc3)cc2)cc1`, the results for the inhibition of growth at 100 ppm in the test with Penicillium citrinum [1] and in the test on Fusarium oxysporum [5] were 32% and 50%, respectively. In addition, the inhibition of growth at 10 ppm with Penicillium citrinum [2] was 17%; in the test with Fusarium oxysporum [6] it was 24%. In addition, the inhibition of growth at 1000 ppm in the test on Fusarium oxysporum [3] was 61%; in the test on Penicillium citrinum [4], 46%.
For the compound `O=C1CS[C@@H](c2ccccc2O)N1c1ccc(CCc2ccc(N3C(=O)CS[C@H]3c3ccccc3O)cc2)cc1`, the inhibition of growth at 100 ppm with Penicillium citrinum [1] was 40%; with Fusarium oxysporum [5], 50%. For the same compound, the inhibition of growth at 10 ppm in the test on Penicillium citrinum [2] was determined as 25%; in the test with Fusarium oxysporum [6] it was 39%. Also, the results for the inhibition of growth at 1000 ppm with Fusarium oxysporum [3] and in the test with Penicillium citrinum [4] were 61% and 67%, respectively.
In the case of `O=C1CS[C@@H](c2ccc(Cl)cc2)N1c1ccc(CCc2ccc(N3C(=O)CS[C@H]3c3ccc(Cl)cc3)cc2)cc1`, the inhibition of growth at 100 ppm in the test with Penicillium citrinum [1] is 33%; in the test on Fusarium oxysporum [5] it was 43%. Also, the inhibition of growth at 10 ppm in the test on Penicillium citrinum [2] came out at 8%; with Fusarium oxysporum [6], 15%. For the same compound, the inhibition of growth at 1000 ppm worked out at 82% in the test on Fusarium oxysporum [3] and 87% in the test with Penicillium citrinum [4].
Regarding `COc1ccc([C@@H]2S[C@@H](C)C(=O)N2c2ccc(CCc3ccc(N4C(=O)[C@H](C)S[C@H]4c4ccc(OC)cc4)cc3)cc2)cc1`, the inhibition of growth at 100 ppm in the test on Penicillium citrinum [1] was 69%; in the test on Fusarium oxysporum [5], 62%. The inhibition of growth at 10 ppm with Penicillium citrinum [2] is 45%; with Fusarium oxysporum [6], 41%. Also, the inhibition of growth at 1000 ppm is 85% in the test on Fusarium oxysporum [3] and 88% in the test on Penicillium citrinum [4].
As for `COc1ccc([C@@H]2SCC(=O)N2c2ccc(CCc3ccc(N4C(=O)CS[C@H]4c4ccc(OC)c(OC)c4)cc3)cc2)cc1OC`, the inhibition of growth at 100 ppm with Penicillium citrinum [1] was 50%; with Fusarium oxysporum [5] it was 26%. For the same compound, the inhibition of growth at 10 ppm worked out at 26% in the test on Penicillium citrinum [2] and 24% in the test with Fusarium oxysporum [6]. Further, the inhibition of growth at 1000 ppm with Fusarium oxysporum [3] is 38%; in the test on Penicillium citrinum [4], 67%.
Take `C[C@@H]1S[C@@H](c2ccccc2)N(c2ccc(CCc3ccc(N4C(=O)[C@H](C)S[C@H]4c4ccccc4)cc3)cc2)C1=O`: the inhibition of growth at 100 ppm stood at 79% in the test on Penicillium citrinum [1] and 81% with Fusarium oxysporum [5]. The inhibition of growth at 10 ppm in the test on Penicillium citrinum [2] was 53%; in the test with Fusarium oxysporum [6] it was 59%. In addition, the inhibition of growth at 1000 ppm with Fusarium oxysporum [3] and in the test with Penicillium citrinum [4] was 100% throughout.
For `COc1cc([C@@H]2SCC(=O)N2c2ccc(CCc3ccc(N4C(=O)CS[C@H]4c4ccc(O)c(OC)c4)cc3)cc2)ccc1O`, the inhibition of growth at 100 ppm with Penicillium citrinum [1] was found to be 56%; in the test on Fusarium oxysporum [5], 65%. Moreover, the inhibition of growth at 10 ppm in the test with Penicillium citrinum [2] worked out at 38%; in the test on Fusarium oxysporum [6], 40%. The inhibition of growth at 1000 ppm was found to be 78% in the test on Fusarium oxysporum [3] and 73% with Penicillium citrinum [4].
As for `COc1ccc(/C=N/c2ccc(CCc3ccc(/N=C/c4ccc(OC)cc4)cc3)cc2)cc1`, the values for the inhibition of growth at 100 ppm in the test on Penicillium citrinum [1] and in the test with Fusarium oxysporum [5] were 44% and 36%, respectively. The inhibition of growth at 10 ppm in the test with Penicillium citrinum [2] is 21%; in the test on Fusarium oxysporum [6] it was 29%. The values for the inhibition of growth at 1000 ppm with Fusarium oxysporum [3] and in the test with Penicillium citrinum [4] were 46% and 58%, respectively.
In the case of `C[C@@H]1S[C@@H](c2ccc(Cl)cc2)N(c2ccc(CCc3ccc(N4C(=O)[C@H](C)S[C@H]4c4ccc(Cl)cc4)cc3)cc2)C1=O`, the inhibition of growth at 100 ppm with Penicillium citrinum [1] is 42%; in the test on Fusarium oxysporum [5], 65%. In addition, the inhibition of growth at 10 ppm stood at 30% with Penicillium citrinum [2] and 40% in the test on Fusarium oxysporum [6]. Moreover, the inhibition of growth at 1000 ppm in the test on Fusarium oxysporum [3] was 75%; with Penicillium citrinum [4] it was 68%.
As for `C(=N\c1ccc(CCc2ccc(/N=C/c3ccccc3)cc2)cc1)/c1ccccc1`, the inhibition of growth at 100 ppm was 20% in the test with Penicillium citrinum [1] and 24% in the test with Fusarium oxysporum [5]. In addition, the inhibition of growth at 10 ppm amounted to 13% with Penicillium citrinum [2] and 9% in the test with Fusarium oxysporum [6]. Also, the inhibition of growth at 1000 ppm worked out at 50% with Fusarium oxysporum [3] and 56% in the test with Penicillium citrinum [4].
